The source of these data is ChEMBL document CHEMBL1134737, “Synthesis and purine receptor affinity of 6-oxopurine nucleosides and nucleotides containing (N)-methanocarba-pseudoribose rings” (Bioorg Med Chem Lett, 2001).

Calls of active or inactive are those of the source. The calls are words filed in the database; no cut-off is given here.

Assay [1] addresses Adenosine receptor A2a (Rattus norvegicus) (UniProt P30543). Nature of the assay: Displacement of [3H]-CGS- 21680 from A2A receptors in rat striatal membranes at 100 uM. The format is cell membranes. Conditions: Membrane. The essentials: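 Rat striatal membranes as A2A receptor source; displacement of specific [3H]CGS 21680 binding. Reported as Ki ± SEM or as % displacement, n = 3-6.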
Background: Loss of bound radioactivity is the signal in a displacement assay; it reports binding, not function.

In assay [2] the target is T1, Adenosine receptor A1 (Rattus norvegicus) (UniProt P25099).
T1 sequence (whole entry): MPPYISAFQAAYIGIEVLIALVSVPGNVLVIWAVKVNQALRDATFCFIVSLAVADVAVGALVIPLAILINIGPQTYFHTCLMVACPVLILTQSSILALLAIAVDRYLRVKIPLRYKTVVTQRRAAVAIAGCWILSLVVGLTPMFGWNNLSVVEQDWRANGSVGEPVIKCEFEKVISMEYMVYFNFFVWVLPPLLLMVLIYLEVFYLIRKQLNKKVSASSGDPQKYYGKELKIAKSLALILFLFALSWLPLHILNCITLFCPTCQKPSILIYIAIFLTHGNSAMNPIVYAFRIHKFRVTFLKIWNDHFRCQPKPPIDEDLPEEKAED
In words: Displacement of [3H]R-PIA from Adenosine A1 receptor in rat brain membrane at 100 uM. The format is cell membranes.

Another assay concerns the target T2, Adenosine receptor A3 (Homo sapiens, UniProt P0DMS8).
T2 sequence (P0DMS8 whole entry): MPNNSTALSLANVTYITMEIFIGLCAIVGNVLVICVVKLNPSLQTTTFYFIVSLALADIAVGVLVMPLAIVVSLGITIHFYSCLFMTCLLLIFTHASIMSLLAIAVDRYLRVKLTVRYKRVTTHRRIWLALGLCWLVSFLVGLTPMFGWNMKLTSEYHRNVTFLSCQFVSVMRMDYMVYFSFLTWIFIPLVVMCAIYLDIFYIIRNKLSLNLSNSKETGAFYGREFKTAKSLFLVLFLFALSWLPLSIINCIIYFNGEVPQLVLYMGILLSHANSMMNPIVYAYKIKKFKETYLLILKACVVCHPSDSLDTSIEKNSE
Nature of the assay: Displacement of [125I]AB-MECA from human Adenosine A3 receptor expressed in HEK293 cell membranes. The essentials:
(§1)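 Membranes from HEK-293 cells expressing human A3 receptor; specific [125I]AB-MECA binding displaced by test ligands. Reported as Ki ± SEM or as % displacement, n = 3-5.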

The target in the next assay is T3, Adenosine receptor A1 (Rattus norvegicus, UniProt P25099).
T3 sequence (P25099 whole entry): T1 sequence (whole entry)
Nature of the assay: Displacement of [3H]R-PIA binding to Adenosine A1 receptor in rat brain membrane. The format is cell membranes.

In assay [3] the target is T4, Adenosine receptor A3 (Homo sapiens) (UniProt P0DMS8).
T4 sequence (whole entry): T2 sequence (P0DMS8 whole entry)
In words: Displacement of [125I]AB-MECA from human Adenosine A3 receptor expressed in HEK293 cell membranes at 100 uM. In outline:
as §1

Assay [4] relates to HL-60. Nature of the assay: Effect on calcium mobilization in HL-60 cells at the dose of 100 uM concentration (1 uM UTP). The format is functional, Homo sapiens.
The test system of assay [5] is HL-60. Nature of the assay: Effect on calcium mobilization in HL-60 cells at the dose of 100 uM concentration; Inactive. The format is functional, cell-based. Conditions: Homo sapiens. A general note: Calcium assays in cells follow changes in intracellular calcium, usually with a dye or a luminescent sensor.

Chain of Adenosine receptor A2a (Rattus norvegicus) (P30543 whole entry): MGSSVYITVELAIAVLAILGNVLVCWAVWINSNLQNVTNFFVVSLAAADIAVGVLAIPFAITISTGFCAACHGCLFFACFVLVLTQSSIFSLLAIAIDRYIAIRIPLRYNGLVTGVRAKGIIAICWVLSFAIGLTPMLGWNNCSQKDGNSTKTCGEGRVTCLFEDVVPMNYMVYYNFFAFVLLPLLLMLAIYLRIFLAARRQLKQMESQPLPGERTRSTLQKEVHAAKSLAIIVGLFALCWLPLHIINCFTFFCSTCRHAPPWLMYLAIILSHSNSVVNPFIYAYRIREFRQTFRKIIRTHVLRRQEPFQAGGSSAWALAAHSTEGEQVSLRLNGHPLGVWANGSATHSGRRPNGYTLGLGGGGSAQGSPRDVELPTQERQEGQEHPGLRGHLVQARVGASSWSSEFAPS

With `CNC(=O)[C@@]12C[C@@H]1[C@@H](n1cnc3c(O)ncnc31)[C@H](O)[C@@H]2O`, the Displacement in assay [1] and in assay [2] was under 10% in each case.
For `CCCCn1c(=O)c2c(ncn2[C@H]2[C@H](O)[C@H](O)[C@]3(C(=O)NC)C[C@H]23)n(CCCC)c1=O`, in assay [1], the Displacement was under 10%. The figures for the Ki at Adenosine receptor A3 and at Adenosine receptor A1 were 1.86 µM and 24.4 µM, respectively.
`Nc1nc(O)c2ncn([C@H]3[C@H](O)[C@H](O)[C@]4(COP(=O)(O)OP(=O)(O)OP(=O)(O)O)C[C@H]34)c2n1`: the Displacement in assay [3] was under 10%. Also, the Activity with HL-60 [4] was determined as 53%.
In the case of `OC[C@@]12C[C@@H]1[C@@H](n1cnc3c(O)ncnc31)[C@H](O)[C@@H]2O`, the Displacement in assay [1] and in assay [2] was under 10% in each case.
Consider `O=P(O)(OC[C@@]12C[C@@H]1[C@@H](n1cnc3c(O)ncnc31)[C@H](O)[C@@H]2O)OP(=O)(O)OC[C@@]12C[C@@H]1[C@@H](n1cnc3c(O)ncnc31)[C@H](O)[C@@H]2O`, for which, in the assay with HL-60 [5], the outcome was inactive. Further, on Adenosine receptor A3, the affinity corresponds to a Ki of 21.6 µM.
For `Nc1nc(O)c2ncn([C@H]3[C@H](O)[C@H](O)[C@]4(CO)C[C@H]34)c2n1`, the Displacement in assay [1] and in assay [2] was under 10% in each case. For the same compound, the affinity at Adenosine receptor A3 corresponds to a Ki of 20.5 µM.
Consider `CCCCn1c(=O)c2c(ncn2[C@H]2[C@H](O)[C@H](O)[C@]3(CO)C[C@H]23)n(CCCC)c1=O`, for which the Displacement in assay [1] was under 10%. Besides, the Ki (commonly a dissociation constant, usually derived from enzyme kinetics or from competition with a known ligand) at Adenosine receptor A3 was determined as 4.35 µM; at Adenosine receptor A1 it was 2.97 µM.
The compound `CNC(=O)[C@@]12C[C@@H]1[C@@H](n1cnc3c(=O)[nH]cnc31)[C@H](O)[C@@H]2O` returned an inhibition constant Ki on Adenosine receptor A3 of 28.8 µM.
`CCCCn1c(=O)c2c(ncn2[C@H]2[C@H](O)[C@H](O)[C@]3(OP(=O)(O)OP(=O)(O)OP(=O)(O)O)C[C@H]23)n(CCCC)c1=O` returned a Displacement in assay [3] of under 10%.
With `O=P(O)(O)OC[C@@]12C[C@@H]1[C@@H](n1cnc3c(O)ncnc31)[C@H](O)[C@@H]2O`, in the assay with HL-60 [5], the outcome was inactive.
